Data as given in ChEMBL document CHEMBL1145779, “Structure-activity relationship study and drug profile of N-(4-fluorophenylsulfonyl)-L-valyl-L-leucinal (SJA6017) as a potent calpain inhibitor” (J Med Chem, 2003).

What was measured:
Prothrombin = Prothrombin (Homo sapiens, UniProt P00734); experiment: Inhibitory activity against thrombin
Rattus norvegicus [1] = organism: Rattus norvegicus; experiment: Binding towards rat plasma protein at 100 uM; type: ADME
Summary of the method: (§1)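 Test compound incubated at 10 or 100 μM with plasma from mouse, rat, monkey, dog and human. The filtrate was analysed, and binding was expressed as percent bound at each concentration.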

Rattus norvegicus [2] = organism: Rattus norvegicus; experiment: Binding towards rat plasma protein at 10 uM; type: ADME; summary of the method: as §1
[3] = Binding towards monkey plasma protein at 10 uM; type: ADME, cell-free; settings: cercopithecidae; summary of the method: as §1
Mus musculus [4] = organism: Mus musculus; experiment: Binding towards mouse plasma protein at 10 uM; type: ADME; summary of the method: as §1
Cytochrome P450 2C9 = Cytochrome P450 2C9 (Homo sapiens, UniProt P11712); experiment: Inhibition of Cytochrome P450 2C9; type: ADME
Cathepsin B = Cathepsin B (Homo sapiens, UniProt P07858); experiment: Inhibitory activity against Cathepsin B
Serine protease 1 = Serine protease 1 (Homo sapiens, UniProt P07477); experiment: Inhibitory activity against trypsin
Canis familiaris [5] = organism: Canis familiaris; experiment: Plasma protein binding towards dog plasma at 10 uM; type: ADME, Canis lupus familiaris; summary of the method: as §1
Canis familiaris [6] = organism: Canis familiaris; experiment: Plasma protein binding towards dog plasma at 100 uM; type: ADME, Canis lupus familiaris; summary of the method: as §1
Cytochrome P450 2C19 = Cytochrome P450 2C19 (Homo sapiens, UniProt P33261); experiment: Inhibition of Cytochrome P450 2C19; type: ADME
[7] = The compound was tested for toxicity using human neuroblastoma SY5Y cells; type: cell-based
Summary of the method: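 Cytotoxicity was assessed in cultured human neuroblastoma SY5Y cells, alongside rat cerebellar granule neurons.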

Coagulation factor X = Coagulation factor X (Homo sapiens, UniProt P00742); experiment: Inhibitory activity against Coagulation factor X
[8] = Binding towards human plasma protein at 100 uM; type: ADME, cell-free; summary of the method: as §1
Chymotrypsinogen A = Chymotrypsinogen A (Bos taurus, UniProt P00766); experiment: Inhibitory activity against Chymotrypsinogen
Cytochrome P450 2D6 = Cytochrome P450 2D6 (Homo sapiens, UniProt P10635); experiment: Inhibition of Cytochrome P450 2D6; type: ADME
[9] = Binding towards monkey plasma protein at 100 uM; type: ADME, cell-free; settings: cercopithecidae; summary of the method: as §1
Mus musculus [10] = organism: Mus musculus; experiment: Binding towards mouse plasma protein at 100 uM; type: ADME; summary of the method: as §1
[11] = Binding towards human plasma protein at 10 uM; type: ADME, cell-free; summary of the method: as §1
Proteasome = experiment: Inhibitory activity against proteasome; type: subcellular
Cytochrome P450 3A4 [12] = biological target: T1, Cytochrome P450 3A4 (Homo sapiens, UniProt P08684); experiment: Inhibition of Cytochrome P450 3A4 as BQ substrate; type: ADME
Caspase-1 = biological target: T2, Caspase-1 (Homo sapiens, UniProt P29466); experiment: Inhibitory activity against interleukin 1-beta converting enzyme (IL-1 beta converting enzyme)
T2 sequence (P29466 whole entry): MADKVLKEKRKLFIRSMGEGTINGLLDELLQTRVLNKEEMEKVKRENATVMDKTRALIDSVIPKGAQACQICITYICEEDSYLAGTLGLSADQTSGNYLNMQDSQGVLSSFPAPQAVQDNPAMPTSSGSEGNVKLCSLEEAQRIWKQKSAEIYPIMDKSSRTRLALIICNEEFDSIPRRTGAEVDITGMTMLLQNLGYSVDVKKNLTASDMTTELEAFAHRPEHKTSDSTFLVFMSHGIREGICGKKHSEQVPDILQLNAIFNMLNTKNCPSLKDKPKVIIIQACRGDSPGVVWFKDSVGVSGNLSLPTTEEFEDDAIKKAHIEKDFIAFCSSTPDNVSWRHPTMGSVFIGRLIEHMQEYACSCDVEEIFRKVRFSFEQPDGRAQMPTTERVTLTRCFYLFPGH

Coagulation factor VII = biological target: T3, Coagulation factor VII (Homo sapiens, UniProt P08709); experiment: Inhibitory activity against coagulation factor VII
T3 sequence (P08709 whole entry): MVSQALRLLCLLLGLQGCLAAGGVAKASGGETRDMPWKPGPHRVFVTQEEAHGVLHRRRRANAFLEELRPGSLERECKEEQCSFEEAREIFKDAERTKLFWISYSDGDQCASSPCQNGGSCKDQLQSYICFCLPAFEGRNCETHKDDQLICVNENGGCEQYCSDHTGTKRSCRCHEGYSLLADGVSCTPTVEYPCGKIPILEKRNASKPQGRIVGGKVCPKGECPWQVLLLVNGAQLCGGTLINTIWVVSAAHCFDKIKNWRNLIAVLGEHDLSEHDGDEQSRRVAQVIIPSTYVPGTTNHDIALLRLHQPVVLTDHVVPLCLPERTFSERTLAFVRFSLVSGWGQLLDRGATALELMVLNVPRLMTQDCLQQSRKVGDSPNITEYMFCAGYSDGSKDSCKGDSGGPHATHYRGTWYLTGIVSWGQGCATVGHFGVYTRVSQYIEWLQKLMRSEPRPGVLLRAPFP

Cytochrome P450 3A4 [13] = biological target: T1, Cytochrome P450 3A4; experiment: Inhibition of Cytochrome P450 3A4 as BFC substrate; type: ADME

T1 sequence (P08684 whole entry): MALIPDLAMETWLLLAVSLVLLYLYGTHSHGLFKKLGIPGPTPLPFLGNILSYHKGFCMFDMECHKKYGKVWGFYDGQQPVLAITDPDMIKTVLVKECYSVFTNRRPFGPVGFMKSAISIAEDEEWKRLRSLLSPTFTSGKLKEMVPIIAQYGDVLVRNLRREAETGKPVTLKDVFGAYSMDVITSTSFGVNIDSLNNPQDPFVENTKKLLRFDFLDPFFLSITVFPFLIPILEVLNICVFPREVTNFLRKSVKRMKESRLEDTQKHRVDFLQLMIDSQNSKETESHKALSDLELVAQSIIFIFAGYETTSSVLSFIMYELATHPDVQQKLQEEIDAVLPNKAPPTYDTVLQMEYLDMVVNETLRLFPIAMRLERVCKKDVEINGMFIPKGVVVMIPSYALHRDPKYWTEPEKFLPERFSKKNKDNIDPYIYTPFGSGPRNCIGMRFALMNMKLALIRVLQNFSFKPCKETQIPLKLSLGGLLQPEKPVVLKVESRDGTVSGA
Chain of Coagulation factor X (P00742 41-179 limits assumed): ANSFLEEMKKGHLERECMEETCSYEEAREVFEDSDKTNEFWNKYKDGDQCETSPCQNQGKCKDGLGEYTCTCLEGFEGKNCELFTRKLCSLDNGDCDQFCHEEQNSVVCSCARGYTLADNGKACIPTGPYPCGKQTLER
Chain of Coagulation factor X (P00742 235-488 limits assumed): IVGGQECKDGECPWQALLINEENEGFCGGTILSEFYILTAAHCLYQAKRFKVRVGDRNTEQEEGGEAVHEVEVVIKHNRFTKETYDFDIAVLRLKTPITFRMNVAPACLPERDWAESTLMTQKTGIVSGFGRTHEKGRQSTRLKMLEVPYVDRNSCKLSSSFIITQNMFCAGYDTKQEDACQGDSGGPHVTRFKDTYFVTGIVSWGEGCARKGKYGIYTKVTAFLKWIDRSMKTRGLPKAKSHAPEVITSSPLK
Chain of Cytochrome P450 2C9 (P11712 whole entry): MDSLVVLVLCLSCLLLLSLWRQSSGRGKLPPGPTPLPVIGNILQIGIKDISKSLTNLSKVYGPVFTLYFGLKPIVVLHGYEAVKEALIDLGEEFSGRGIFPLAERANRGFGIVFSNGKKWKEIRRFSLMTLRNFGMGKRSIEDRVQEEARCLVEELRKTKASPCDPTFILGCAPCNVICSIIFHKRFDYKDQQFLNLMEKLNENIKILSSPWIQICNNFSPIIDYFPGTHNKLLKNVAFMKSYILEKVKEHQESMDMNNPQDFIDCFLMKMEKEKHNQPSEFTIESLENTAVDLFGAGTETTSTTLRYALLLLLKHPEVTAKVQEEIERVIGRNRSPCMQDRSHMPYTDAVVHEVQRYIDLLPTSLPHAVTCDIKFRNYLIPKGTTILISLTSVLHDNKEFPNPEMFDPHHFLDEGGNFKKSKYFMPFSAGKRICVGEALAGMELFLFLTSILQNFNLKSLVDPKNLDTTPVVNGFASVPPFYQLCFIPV
Chain of Serine protease 1 (P07477 whole entry): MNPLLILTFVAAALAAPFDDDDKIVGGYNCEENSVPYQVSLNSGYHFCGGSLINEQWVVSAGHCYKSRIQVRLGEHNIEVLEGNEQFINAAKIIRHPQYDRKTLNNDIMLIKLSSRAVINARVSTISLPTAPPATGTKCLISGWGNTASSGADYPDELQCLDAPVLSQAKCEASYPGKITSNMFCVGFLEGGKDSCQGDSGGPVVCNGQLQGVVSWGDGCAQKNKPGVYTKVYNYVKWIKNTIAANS
Chain of Cytochrome P450 2D6 (P10635 whole entry): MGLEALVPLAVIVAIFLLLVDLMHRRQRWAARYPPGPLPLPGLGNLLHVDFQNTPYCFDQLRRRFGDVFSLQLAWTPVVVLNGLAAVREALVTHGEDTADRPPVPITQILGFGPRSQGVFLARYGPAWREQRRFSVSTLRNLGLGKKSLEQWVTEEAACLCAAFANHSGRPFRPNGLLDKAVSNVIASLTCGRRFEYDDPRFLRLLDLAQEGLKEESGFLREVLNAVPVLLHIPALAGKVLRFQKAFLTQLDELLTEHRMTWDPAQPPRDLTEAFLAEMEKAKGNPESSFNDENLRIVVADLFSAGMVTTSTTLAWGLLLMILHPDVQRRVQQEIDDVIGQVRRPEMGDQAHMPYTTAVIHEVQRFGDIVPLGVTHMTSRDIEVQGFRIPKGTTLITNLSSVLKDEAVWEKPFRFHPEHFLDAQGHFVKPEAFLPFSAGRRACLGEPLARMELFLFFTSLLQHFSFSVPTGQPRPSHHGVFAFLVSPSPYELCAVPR
Chain of Cytochrome P450 2C19 (P33261 whole entry): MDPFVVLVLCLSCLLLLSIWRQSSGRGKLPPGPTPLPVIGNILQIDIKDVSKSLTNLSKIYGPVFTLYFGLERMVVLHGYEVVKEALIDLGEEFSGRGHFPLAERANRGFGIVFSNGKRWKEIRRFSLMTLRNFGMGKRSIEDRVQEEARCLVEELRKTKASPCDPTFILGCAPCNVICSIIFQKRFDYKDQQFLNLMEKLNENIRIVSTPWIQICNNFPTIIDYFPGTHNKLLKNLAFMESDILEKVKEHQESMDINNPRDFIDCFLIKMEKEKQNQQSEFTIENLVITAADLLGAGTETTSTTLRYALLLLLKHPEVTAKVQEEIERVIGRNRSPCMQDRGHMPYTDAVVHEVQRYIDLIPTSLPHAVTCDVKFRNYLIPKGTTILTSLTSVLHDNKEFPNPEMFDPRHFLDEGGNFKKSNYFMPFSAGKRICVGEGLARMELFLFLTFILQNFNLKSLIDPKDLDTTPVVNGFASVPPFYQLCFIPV

Compound: CC(C)C[C@H](C=O)NC(=O)[C@@H](NS(=O)(=O)c1ccc(F)cc1)C(C)C
- IC50 (Prothrombin): > 100 µM
- Binding (Rattus norvegicus [1]): 85.4%
- Binding (Rattus norvegicus [2]): 89.9%
- Binding [3]: 95.1%
- Binding (Mus musculus [4]): 89.9%
- IC50 (Cytochrome P450 2C9): 492 µM
- IC50 (Cathepsin B): 0.015 µM
- IC50 (Serine protease 1): > 100 µM
- Binding (Canis familiaris [5]): 75.8%
- Binding (Canis familiaris [6]): 66.8%
- IC50 (Cytochrome P450 2C19): 177 µM
- CC50 [7]: > 1000 µM
- IC50 (Coagulation factor X): > 60 µM
- Binding [8]: 91.6%
- IC50 (Chymotrypsinogen A): > 200 µM
- IC50 (Cytochrome P450 2D6): 291 µM
- Binding [9]: 90.5%
- Binding (Mus musculus [10]): 90.2%
- Binding [11]: 95.4%
- IC50 (Proteasome): > 200 µM
- IC50 (Cytochrome P450 3A4 [12]): 531 µM
- IC50 (Caspase-1): > 100 µM
- IC50 (Coagulation factor VII): > 100 µM
- IC50 (Cytochrome P450 3A4 [13]): 81 µM

Compound: CC(C)C[C@H](C=O)NC(=O)[C@@H](NS(=O)(=O)c1ccc2ccccc2c1)C(C)C
- CC50 ([7]; read-out: LD50 (the source's name)): 9.8 µM
